Source: PMC2034471 (Nucleic Acids Research, 2007)

Key:
[1] = biological target: 211 bp double-stranded DNA; test: EMSA, 211 bp ds DNA; assay type: binding; conditions: read-out: Kd, 211 bp ds, with 1 mM DTT, 50 mM Tris–HCl pH 8.0, 50 mM NaCl, 0.1% triton X-100, 2 h at 22°C, phosphor screen
Method in brief: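 211 bp fragment PCR-amplified from a DraI/BamHI digest of pUC(357.4) and 5′-32P end-labelled with T4 kinase at 37°C. Binding ran 2 h at 22°C in Tris–HCl pH 8.0 buffer with EDTA, AEBSF, 1 mM DTT, 50 mM NaCl and 0.1% triton X-100. Gels were 6% native polyacrylamide in 0.5× TEG at 70 V. Dried gels went onto a phosphor screen, and radioactive signals were quantified for affinity.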

35 bp ss = test: EMSA, 35 nt single-stranded DNA; assay type: binding; conditions: read-out: Kd, 35 bp ss, without DTT, 50 mM Tris–HCl pH 8.0, 50 mM NaCl, 2 h at 22°C
Method in brief: (§1)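 35-mer substrates (ss, GT mismatch, nick, gap, 3′-biotinylated duplex) made by annealing oligonucleotides in 10 mM Tris–HCl pH 8, 1 mM EDTA, 200 mM NaCl: 90°C 10 min, then slow cooling. Annealing checked on native gels. 5′-32P kinase labelling at 25°C. Incubation 2 h at 22°C in 50 mM Tris–HCl pH 8.0, 50 mM NaCl, with or without 1 mM DTT. Native 6% gels; phosphor-screen quantification for affinity.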

[2] = ref [23]; cited from earlier work
[3] = biological target: 35 bp double-stranded DNA; test: EMSA, 35 bp ds DNA; assay type: binding; conditions: read-out: Kd, 35 bp ds, without DTT, 50 mM Tris–HCl pH 8.0, 50 mM NaCl, 2 h at 22°C, DNA 26 nM
35 bp mismatch GT = test: EMSA, 35 bp DNA with GT mismatch; assay type: binding; conditions: read-out: Kd, 35 bp mismatch GT, without DTT, 50 mM Tris–HCl pH 8.0, 50 mM NaCl, 2 h at 22°C
Method in brief: as §1

[4] = aggregation / stability of Rad9 fragments in solution; assay type: physicochemical; conditions: after three days at 0.2 mM and 30°C; MES 50 mM, NaCl 50 mM, 2 mM TCEP, pH 6
35 bp Gap = test: EMSA, 35 bp DNA with gap; assay type: binding; conditions: read-out: Kd, 35 bp Gap, without DTT, 50 mM Tris–HCl pH 8.0, 50 mM NaCl, 2 h at 22°C
Method in brief: as §1

[5] = system: 146 bp double-stranded DNA; test: EMSA, 146 bp ds DNA; assay type: binding; conditions: DNA 26 nM, 2- to 128-fold molar excess of protein
Method in brief: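 146 bp fragment made by PCR on a pUC(357.4) digest template and 5′-end labelled with 32P-ATP/T4 polynucleotide kinase at 37°C. Protein fragments incubated with labelled DNA for 2 h at 22°C in 50 mM Tris–HCl pH 8.0, 1 mM EDTA, 1 mM AEBSF, 1 mM DTT, 50 mM NaCl, 0.1% triton X-100. Resolved on pre-run 6% native polyacrylamide (29:1) in 0.5× TEG at 70 V. Complexes detected by autoradiography of dried gels at –80°C.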

[6] = system: 35 bp ds with a 3′ terminal biotin; test: EMSA, 35 bp ds DNA with one 3′ terminal biotin; assay type: binding
Method in brief: as §1

35 bp Nick = test: EMSA, 35 bp DNA with nick; assay type: binding; conditions: read-out: Kd, 35 bp Nick, without DTT, 50 mM Tris–HCl pH 8.0, 50 mM NaCl, 2 h at 22°C
Method in brief: as §1

Kd [1]: 500 ± 70 nM
Kd (35 bp ss): 2500 ± 180 nM
Kd [3]: 960 ± 80 nM
Kd (35 bp mismatch GT): 890 ± 70 nM
Kd (35 bp Gap): 960 ± 130 nM
Kd ([6]; read-out: Kd, 35 bp ds with a 3′ terminal biotin, EMSA, with 1 mM DTT, 50 mM Tris–HCl pH 8.0, 50 mM NaCl, 2 h at 22°C): 830 ± 50 nM
Kd (35 bp Nick): 620 ± 60 nM
B1: ScRad9[754–947]: fragment 754–947 of Saccharomyces cerevisiae Rad9, tandem tudor domain (protein)
chain: GKDSKEQSYVFPEGIRTADNSFLSKDDIIFGNAVWCQYTWNYKFYPGILLEVDTNQDGCWIYFETGRSLTKDEDIYYLDIRIGDAVTFDGNEYVVVGLECRSHDLNIIRCIRGYDTVHLKKKNASGLLGKRTLIKALSSISLDLSEWAKRAKIILEDNEKNKGDAYRYLRHPIRGRKSMTNVLSPKKHTDDEKD
heat transition midpoint [2]: 52 °C
fraction of fragment aggregated [4]: 50%
interaction with 146 bp ds DNA by gel retardation [5]: forms complexes
effect of biotin on affinity for the oligonucleotide ([6]; 35 bp ds, biotinylated at one or two 3′-OH ends, no streptavidin): does not modify the affinity
